Data set [1] relates to Rattus norvegicus. Put plainly: Antiinflammatory activity in Sprague-Dawley rat acute model of carrageenan-induced paw edema assessed as inhibition of rat paw edema at 50 mg/kg, po pre treated for 1 hr followed by carrageenan-stimulation and measured after 3 hrs by plethysmometeric method relative to control. Format: functional. Conditions: time 4 hrs. An outline of the steps: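 SD rats of either sex, 150–200 g, n = 6, dosed orally in 0.2% agar suspension. After 1 h, 0.1 mL 1% carrageenan in saline injected into the left hind sub-plantar paw. Paw volume measured by mercury plethysmometer before and 3 h after injection. % edema inhibition calculated. Mean ± SEM.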

Data set [2] has as its system Rattus norvegicus. Put plainly: Antiinflammatory activity in Sprague-Dawley rat acute model of carrageenan-induced paw edema assessed as inhibition of rat paw edema at 50 mg/kg, po pre treated for 1 hr followed by carrageenan-stimulation and measured after 3 hrs by plethysmometeric method relative to control. In general terms: The carrageenan paw model is a standard test of acute inflammation.

Data set [3] concerns Rattus norvegicus. In words: Antiinflammatory activity in Sprague-Dawley rat chronic model of formalin-induced paw edema assessed as inhibition of rat paw edema at 50 mg/kg, po pre treated for 1 hr followed by formalin-stimulation and measured after 5 days by plethysmometeric method relative to control. Format: functional. The conditions noted are these: 120 h, time 5 day. An outline of the steps: (§1)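 Chronic paw edema. Oral pre-dose in 0.2% agar; after 1 h, 0.1 mL 2% formalin in saline injected into the left hind sub-plantar paw, repeated on 5 consecutive days. Paw volume by plethysmometer. % inhibition of edema size relative to disease control, days 1–5. n = 6, mean ± SEM, one-way ANOVA with Tukey's test.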

Data set [4] can be described thus: Toxicity in AlCl3-induced Sprague-Dawley rat assessed as reduction in serum albumin level at 5 mg/kg, po after 28 days by automated analyser. Format: organism-based. Conditions: in vivo, 672 h, time 28 day. The essentials:
(§2)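 Under isoflurane, retro-orbital blood was collected into non-heparinized tubes after the 28-day AlCl3 model with oral dosing. Serum % albumin and total protein were measured on an automated clinical chemistry analyser.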

The subject of data set [5] is Rattus norvegicus. In words: Antialzheimer activity against AlCl3-induced Sprague-Dawley rat assessed as reduction in hippocampal neuronal degeneration at 5 mg/kg, po after 28 days by H and E staining based microscopic method. Format: functional, organism-based. The conditions noted are these: time 28.0 day. An outline of the steps:
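Hippocampal neuronal degeneration. After 28 days of oral dosing in 0.2% agar with daily AlCl3 4.2 mg/kg i.p., brain sections were HE-stained and hippocampal regions examined at 100X.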

A short description of data set [6]: Toxicity in AlCl3-induced Sprague-Dawley rat assessed as reduction in HCT level at 5 mg/kg, po after 28 days by automated haematology analyser. It counts as organism-based. The conditions noted are these: in vivo, 672 h, time 28 day. The essentials: (§3)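 On day 29 of the AlCl3 model (28 days of oral dosing), blood was drawn from the retro-orbital sinus under isoflurane into heparinized tubes. Haemoglobin and haematocrit were measured on a haematology analyser.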

Data set [7] is described as follows: Toxicity in AlCl3-induced Sprague-Dawley rat assessed as reduction in total protein level at 5 mg/kg, po after 28 days by automated analyser. The conditions noted are these: in vivo, 672 h, time 28 day. Format: organism-based. An outline of the steps:
as §2

Data set [8] in a line: Toxicity in AlCl3-induced Sprague-Dawley rat assessed as reduction in HGB level at 5 mg/kg, po after 28 days by automated haematology analyser. Format: organism-based. The conditions noted are these: in vivo, 672 h, time 28 day. The essentials: as §3
The nature of data set [9]: Toxicity in AlCl3-induced Sprague-Dawley rat assessed as stomach lesion index at 5 mg/kg, po after 28 days by H and E staining based microscopic method. Format: organism-based. The conditions noted are these: in vivo, 672 h, time 28 day. The essentials: (§4)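 Gastrointestinal damage in AlCl3-model rats, 28 days of oral dosing. Stomach and intestines were washed in cold PBS 0.01 M pH 7.4 and fixed 24 h in 10% neutral buffered formalin. After a 70% ethanol wash, haemorrhagic damage was measured by digital vernier caliper for the lesion index. HE-stained sections examined microscopically.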

Data set [10] is described as follows: Toxicity in AlCl3-induced Sprague-Dawley rat assessed as intestine lesion index at 5 mg/kg, po after 28 days by H and E staining based microscopic method. Format: organism-based. The conditions noted are these: in vivo, 672 h, time 28 day. An outline of the steps:
as §4

For data set [11], the system named is Rattus norvegicus. In words: Antiinflammatory activity in Sprague-Dawley rat chronic model of formalin-induced paw edema assessed as inhibition of rat paw edema at 50 mg/kg, po pre treated for 1 hr followed by formalin-stimulation and measured after 3 days by plethysmometeric method relative to control. Format: functional. Conditions: 72 h, time 3 day. An outline of the steps:
as §1

In data set [12] the test system is Rattus norvegicus. Put plainly: Antiinflammatory activity in Sprague-Dawley rat chronic model of formalin-induced paw edema assessed as inhibition of rat paw edema at 50 mg/kg, po pre treated for 1 hr followed by formalin-stimulation and measured after 5 day by plethysmometeric method relative to control. Format: functional. The conditions noted are these: 120 h. The essentials: as §1

In data set [13] the test system is Rattus norvegicus. In words: Antiinflammatory activity in Sprague-Dawley rat chronic model of formalin-induced paw edema assessed as inhibition of rat paw edema at 50 mg/kg, po pre treated for 1 hr followed by formalin-stimulation and measured after 2 days by plethysmometeric method relative to control. It counts as functional. The conditions noted are these: 48 h, time 2 day. The essentials:
as §1

Data set [14] relates to Rattus norvegicus. Put plainly: Antiinflammatory activity in Sprague-Dawley rat chronic model of formalin-induced paw edema assessed as inhibition of rat paw edema at 50 mg/kg, po pre treated for 1 hr followed by formalin-stimulation and measured after 4 days by plethysmometeric method relative to control. Format: functional. Conditions: 96 h, time 4 day. The essentials: as §1

The subject of data set [15] is Rattus norvegicus. Put plainly: Antiinflammatory activity in Sprague-Dawley rat chronic model of formalin-induced paw edema assessed as inhibition of rat paw edema at 50 mg/kg, po pre treated for 1 hr followed by formalin-stimulation and measured after 1 day by plethysmometeric method relative to control. Format: functional. The conditions noted are these: 24 h. The essentials: as §1

Molecules are shown by their SMILES. Active and inactive are the calls of the source. The rule behind the calls is not given here.

In general, inhibition in vivo refers to the share of the control response that was lost under treatment.

Take `Cc1ccc2ncc(C(=O)c3sc(N)nc3N(C)C)n2c1`: the inhibition in vivo at 50 mg/kg in the data set on Rattus norvegicus [1] worked out at 23%.
Take `Cc1ccn2c(C(=O)c3cnc4ccccn34)cnc2c1`: the inhibition in vivo at 50 mg/kg came to 67% with Rattus norvegicus [2] and 61% with Rattus norvegicus [3].
Turning to `Nc1nc(-c2ccccc2)c(C(=O)c2cnc3ccccn23)s1`, the inhibition in vivo at 50 mg/kg in the data set on Rattus norvegicus [1] is 40%.
Regarding `Cc1cnc(NC(=O)C2=C(O)c3ccccc3S(=O)(=O)N2C)s1` [MELOXICAM], the Activity entry in data set [4] was “Non-Toxic”; in data set [6], “Toxic”; in [7], “Toxic”; in data set [8], “Toxic”. The result in the data set on Rattus norvegicus [5] was Active. Further, the Activity_index in data set [9] amounted to 12.19 mm; in data set [10], 29.15 mm.
As to `CN(C)c1nc(N)sc1C(=O)c1cnc2ccccn12`, the inhibition in vivo at 50 mg/kg with Rattus norvegicus [1] worked out at 32%.
`Cc1nc(N)sc1C(=O)c1cnc2c(C)cccn12`: in the data set with Rattus norvegicus [1], the inhibition in vivo at 50 mg/kg worked out at 45%.
Consider `Cc1ccc2ncc(C(=O)c3cnc(N)s3)n2c1`, for which, in the data set with Rattus norvegicus [1], the inhibition in vivo at 50 mg/kg came out at 53%.
Same read-out and setting: for `Cc1cccn2c(C(=O)c3cnc(N)s3)cnc12` the value was 31%.
On to `Cc1cccn2c(C(=O)c3sc(N)nc3N(C)C)cnc12`, for which the inhibition in vivo at 50 mg/kg turned out to be 56% in the data set on Rattus norvegicus [11]; 54% in the data set on Rattus norvegicus [12]; 56% in the data set with Rattus norvegicus [13]; 54% in the data set on Rattus norvegicus [14]; 81% in the data set on Rattus norvegicus [1]; 55% in the data set with Rattus norvegicus [15].

(Values after ChEMBL document CHEMBL4732250, “Investigations on substituted (2-aminothiazol-5-yl)(imidazo[1,2-a]pyridin-3-yl)methanones for the treatment of Alzheimer's disease” (Bioorg Med Chem, 2021).)
